Reference: ChEMBL document CHEMBL1250466, “CLEFMA-an anti-proliferative curcuminoid from structure-activity relationship studies on 3,5-bis(benzylidene)-4-piperidones” (Bioorg Med Chem, 2010)
pIC50: −log10 of the molar value. Calls of active or inactive are those of the source. The calls are words filed in the database; no cut-off is given here.

What was measured:
[1] = Antiproliferative activity against human H441 cells assessed as decrease of hexosaminidase activity after 24 hrs; format: functional, cell-based; details: NCI-H441, 24 h
How it was run: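 H441 (NCI-H441) cells in McCoy's 5A with 5% heat-inactivated FBS, gentamicin 50 μg/ml, 37 °C, 5% CO2; 10×10^3 cells/well seeded, attached overnight. Compounds in DMSO (0.1% final) at 1, 10, 25, 100 μM for 24 h. Hexosaminidase substrate in citrate pH 5, 30 min 37 °C, stopped with glycine/EDTA pH 10.4, A405. Triplicate, repeated at least twice; IC50 from linear or exponential fit of concentration vs activity.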

NCI-H441 [2] = experiment: Induction of autophagy in human H441 cells assessed as large single-walled autophagic vacuoles at 1 to 10 uM after 24 by transmission electron microscopic analysis; format: functional, cell-based
How it was run: (§1)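 H441 cells exposed 24 h at 1 and 10 μM, then fixed 4 h at room temperature in 0.1 M cacodylate with 4% PFA and 2% glutaraldehyde. Post-fixed in 1% osmium tetroxide 1.5 h, dehydrated through a graded ethanol series, ultrasections stained with Sato's lead. Imaged by transmission electron microscopy at 2500×; untreated cells as controls.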

NCI-H441 [3] = experiment: Induction of autophagy in human H441 cells assessed as chromatin condensation at 1 to 10 uM after 24 by transmission electron microscopic analysis; format: functional, cell-based; how it was run: as §1
NCI-H441 [4] = experiment: Induction of autophagy in human H441 cells assessed as peri-nuclear accumulation of mitochondria at 1 to 10 uM after 24 by transmission electron microscopic analysis; format: functional; how it was run: as §1
PANC-1 = experiment: Antiproliferative activity against human PANC1 cells assessed as decrease of hexosaminidase activity at 1 to 100 uM after 24 to 72 hrs; format: functional, cell-based
How it was run: (§2)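 Cells kept as for H441 but in RPMI 1640 with 5% heat-inactivated FBS and gentamicin 50 μg/ml; 10×10^3 cells/well seeded, attached overnight. Compounds in DMSO (0.1% final) at 1, 10, 25, 100 μM for 24, 48 and 72 h. Remaining cells read by hexosaminidase activity (substrate in citrate pH 5, 30 min 37 °C, glycine/EDTA pH 10.4 stop, A405) as percent of DMSO control; triplicate, repeated at least twice.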

NCI-H441 [5] = experiment: Induction of autophagosome formation in human H441 cells at 10 uM after 24 using monodansylcadaverine staining by fluorescent microscopic analysis in presence of 3-methyladenine; format: functional, cell-based
How it was run: (§3)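 H441 cells labeled with the autophagic-vacuole marker monodansylcadaverine after treatment and examined by fluorescence microscopy; autophagy inhibition tested with 3-methyladenine.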

NCI-H441 [6] = experiment: Induction of autophagy in human H441 cells assessed as peri-nuclear accumulation of cell organelles at 1 to 10 uM after 24 by transmission electron microscopic analysis; format: functional, cell-based; how it was run: as §1
MIA PaCa-2 = experiment: Antiproliferative activity against human MIAPaCa2 cells assessed as decrease of hexosaminidase activity at 1 to 100 uM after 24 to 72 hrs; format: functional, cell-based; how it was run: as §2
NCI-H441 [7] = experiment: Induction of autophagosome formation in human H441 cells at 10 uM after 24 using monodansylcadaverine staining by fluorescent microscopic analysis; format: functional, cell-based; how it was run: as §3
NCI-H441 [8] = experiment: Induction of apoptosis in human H441 cells assessed as caspase 3 activation by immunoblotting; format: functional, cell-based
PC-3 = experiment: Antiproliferative activity against human PC3 cells assessed as decrease of hexosaminidase activity at 1 to 100 uM after 24 to 72 hrs; format: functional, cell-based; how it was run: as §2
NCI-H441 [9] = experiment: Induction of apoptosis in human H441 cells assessed as caspase cleavage by immunoblotting; format: functional, cell-based
NCI-H441 [10] = experiment: Induction of autophagy in human H441 cells assessed as blebbing of nuclear membrane at 1 to 10 uM after 24 by transmission electron microscopic analysis; format: functional, cell-based; how it was run: as §1
NCI-H441 [11] = experiment: Induction of apoptosis in human H441 cells; format: functional, cell-based
NCI-H441 [12] = experiment: Induction of autophagy in human H441 cells assessed as double-membrane pre-autophagosomal structures containing cell organelles at 1 to 10 uM after 24 hrs by transmission electron microscopic analysis; format: functional, cell-based; how it was run: as §1
NCI-H441 [13] = experiment: Induction of apoptosis in human H441 cells assessed as caspase 3/7 activation by immunoblotting; format: functional, cell-based

| Structure (SMILES) | pIC50 [1] | other results |
| --- | --- | --- |
| O=C1/C(=C/c2ccc(F)cc2)CNC/C1=C\c1ccc(F)cc1 | 4.34 |  |
| Cc1ccc(S(=O)(=O)N2C/C(=C\c3ccccc3F)C(=O)/C(=C/c3ccccc3F)C2)cc1 | 4.30 |  |
| O=C(O)CCC(=O)N1C/C(=C\c2ccccc2F)C(=O)/C(=C/c2ccccc2F)C1 | 4.16 |  |
| CCCCCCCCCC/C=C/C(CC(=O)O)C(=O)N1C/C(=C\c2ccccc2F)C(=O)/C(=C/c2ccccc2F)C1 (configuration not stated) | 4.24 |  |
| CC(=O)N1C/C(=C\c2ccccc2F)C(=O)/C(=C/c2ccccc2F)C1 | 4.27 |  |
| O=C1/C(=C/c2ccccc2[N+](=O)[O-])CNC/C1=C\c1ccccc1[N+](=O)[O-] | 4.03 |  |
| O=C(O)/C=C\C(=O)N1C/C(=C\c2ccccc2Cl)C(=O)/C(=C/c2ccccc2Cl)C1 | 6.00 | Activity (NCI-H441 [2]): Active; Activity (NCI-H441 [3]): inactive; Activity (NCI-H441 [4]): Active; Activity (PANC-1): Active; Activity (NCI-H441 [5]): inactive; Activity (NCI-H441 [6]): Active; Activity (MIA PaCa-2): Active; Activity (NCI-H441 [7]): Active; Activity (NCI-H441 [8]): inactive; Activity (PC-3): Active; Activity (NCI-H441 [9]): inactive; Activity (NCI-H441 [10]): Active; Activity (NCI-H441 [11]): inactive; Activity (NCI-H441 [12]): Active; Activity (NCI-H441 [13]): inactive |
| O=C(O)CCCC(=O)N1C/C(=C\c2ccccc2F)C(=O)/C(=C/c2ccccc2F)C1 | 4.22 |  |
| O=CN1C/C(=C\c2ccccc2F)C(=O)/C(=C/c2ccccc2F)C1 | 4.31 |  |
| O=C1/C(=C/c2ccc(Cl)cc2)CNC/C1=C\c1ccc(Cl)cc1 | 4.06 |  |
| CCCCCCCCCCCCCCCC/C=C/C(CC(=O)O)C(=O)N1C/C(=C\c2ccccc2F)C(=O)/C(=C/c2ccccc2F)C1 (configuration not stated) | 4.08 |  |
| O=C1/C(=C/c2ccccc2F)CNC/C1=C\c1ccccc1F | 4.36 | Activity (NCI-H441 [2]): Active; Activity (NCI-H441 [3]): inactive; Activity (NCI-H441 [4]): Active; Activity (NCI-H441 [5]): inactive; Activity (NCI-H441 [6]): Active; Activity (NCI-H441 [7]): Active; Activity (NCI-H441 [10]): Active; Activity (NCI-H441 [12]): Active |
| CN(C)c1ccc(/C=C2\CNC/C(=C\c3ccc(N(C)C)cc3)C2=O)cc1 | 4.00 |  |
| O=C1/C(=C/c2ccccc2Br)CNC/C1=C\c1ccccc1Br | 5.22 |  |
| CCCCCCCCCCCC/C=C/C(CC(=O)O)C(=O)N1C/C(=C\c2ccccc2F)C(=O)/C(=C/c2ccccc2F)C1 (configuration not stated) | 4.33 |  |
| O=C(O)/C=C/C(=O)N1C/C(=C\c2ccccc2F)C(=O)/C(=C/c2ccccc2F)C1 | 4.54 |  |
| O=C1/C(=C/c2ccccc2F)CN(C(=O)c2ccccc2C(=O)O)C/C1=C\c1ccccc1F | 4.25 |  |
| O=C1/C(=C/c2ccccc2Cl)CNC/C1=C\c1ccccc1Cl | 5.30 |  |
| CCCCCCCCCCCCCCCCNC(=O)CCC(=O)N1C/C(=C\c2ccccc2F)C(=O)/C(=C/c2ccccc2F)C1 | 4.19 |  |
| O=C1/C(=C/c2cccc(Cl)c2)CNC/C1=C\c1cccc(Cl)c1 | 4.30 |  |
| O=C(CN1C/C(=C\c2ccccc2F)C(=O)/C(=C/c2ccccc2F)C1)NCc1ccc(F)cc1 | 4.34 |  |
| O=C1/C(=C/c2ccccc2)CNC/C1=C\c1ccccc1 | 4.92 |  |
| O=C(CCC(=O)N1C/C(=C\c2ccccc2F)C(=O)/C(=C/c2ccccc2F)C1)N[C@@H]1[C@@H](O)[C@H](O)[C@@H](CO)O[C@H]1O | 4.10 |  |
| O=C1/C(=C/c2ccccc2F)CN(C(=O)C2CCCCC2C(=O)O)C/C1=C\c1ccccc1F (configuration not stated) | 4.26 |  |
